Measured values as given in ChEMBL document CHEMBL1641461, “Azaindoles as potent CRTH2 receptor antagonists” (Bioorg Med Chem Lett, 2011).

Assays:
[1] = target: T1, Prostaglandin D2 receptor 2 (Homo sapiens, UniProt Q9Y5Y4); assay: Displacement of radioligand from human CRTH2 expressed in HEK293 cells by competitive binding assay; assay type: cell-based
T1 sequence (Q9Y5Y4 whole entry): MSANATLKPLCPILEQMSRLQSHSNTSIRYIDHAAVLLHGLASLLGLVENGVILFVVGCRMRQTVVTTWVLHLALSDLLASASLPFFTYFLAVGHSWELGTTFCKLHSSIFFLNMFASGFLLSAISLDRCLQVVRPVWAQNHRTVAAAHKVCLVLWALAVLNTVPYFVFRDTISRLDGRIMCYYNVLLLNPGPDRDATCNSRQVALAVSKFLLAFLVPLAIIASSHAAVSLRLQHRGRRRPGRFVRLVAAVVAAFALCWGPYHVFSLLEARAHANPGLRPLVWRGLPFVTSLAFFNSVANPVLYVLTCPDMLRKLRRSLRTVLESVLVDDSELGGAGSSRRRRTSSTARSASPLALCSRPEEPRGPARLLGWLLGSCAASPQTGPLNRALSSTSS
Procedure, shortened: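 Radioligand competition binding on membranes from HEK293 (EBNA) cells stably expressing hCRTH2, in 10 mM HEPES/KOH. Mean of two or more experiments.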

[2] = target: T2, Prostaglandin D2 receptor (Homo sapiens, UniProt Q13258); assay: Displacement of radioligand from prostanoid DP receptor expressed in HEK293 cells by competitive binding assay; assay type: cell-based
T2 sequence (Q13258 whole entry): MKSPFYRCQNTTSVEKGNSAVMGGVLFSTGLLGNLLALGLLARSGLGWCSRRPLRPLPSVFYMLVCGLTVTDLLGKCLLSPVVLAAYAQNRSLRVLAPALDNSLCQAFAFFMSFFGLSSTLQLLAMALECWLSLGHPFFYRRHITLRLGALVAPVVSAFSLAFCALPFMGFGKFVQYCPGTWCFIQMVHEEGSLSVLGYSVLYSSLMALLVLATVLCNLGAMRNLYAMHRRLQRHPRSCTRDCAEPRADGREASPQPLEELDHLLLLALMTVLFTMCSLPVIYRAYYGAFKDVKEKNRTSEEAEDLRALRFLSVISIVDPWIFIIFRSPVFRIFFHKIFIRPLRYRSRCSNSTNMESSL

Thromboxane A2 receptor = target: T3, Thromboxane A2 receptor (Homo sapiens, UniProt P21731); assay: Displacement of radioligand from prostanoid TP receptor expressed in HEK293 cells by competitive binding assay; assay type: cell-based
T3 sequence (P21731 whole entry): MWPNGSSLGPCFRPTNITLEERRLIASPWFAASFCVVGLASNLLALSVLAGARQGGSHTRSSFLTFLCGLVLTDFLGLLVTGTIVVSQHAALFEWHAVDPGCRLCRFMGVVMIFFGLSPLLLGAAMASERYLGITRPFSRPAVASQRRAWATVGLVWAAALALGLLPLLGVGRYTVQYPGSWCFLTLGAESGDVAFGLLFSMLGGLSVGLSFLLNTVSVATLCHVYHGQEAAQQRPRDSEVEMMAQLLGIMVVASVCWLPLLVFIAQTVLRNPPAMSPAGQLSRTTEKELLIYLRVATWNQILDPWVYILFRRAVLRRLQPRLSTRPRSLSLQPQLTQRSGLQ

[3] = target: T1, Prostaglandin D2 receptor 2; assay: Antagonist activity at human CRTH2 expressed in HEK293 cells assessed as inhibition of forskolin-induced increase intracellular [125I]cAMP level by scintillation proximity assay; assay type: functional, cell-based
Procedure, shortened: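 Intracellular cAMP measured by ¹²⁵I-cAMP scintillation proximity assay in Hank's balanced salt solution with 25 mM HEPES and forskolin. Values are the mean of two or more experiments.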

Cytochrome P450 2C9 = Cytochrome P450 2C9 (Homo sapiens, UniProt P11712); assay: Inhibition of CYP2C9; assay type: ADME
Procedure, shortened: (§1)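 CYP2C9 and CYP3A4 inhibition IC50 values, averaged over at least two experiments.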

Cytochrome P450 3A4 = Cytochrome P450 3A4 (Homo sapiens, UniProt P08684); assay: Inhibition of CYP3A4; assay type: ADME; procedure, shortened: as §1
[4] = Bioavailability in Sprague-Dawley rat at 5 mg/kg, po and 1 mg/kg, iv; assay type: ADME, organism-based; conditions: in vivo
Procedure, shortened: (§2)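 Rats dosed PO at 5 mg/kg (5 mL/kg) in 0.5% methocel and IV at 1 mg/kg (1 mL/kg) in 60% PEG 200; n = 2.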

[5] = Clearance in Sprague-Dawley rat at 5 mg/kg, po and 1 mg/kg, iv; assay type: ADME, organism-based; conditions: in vivo; procedure, shortened: as §2
[6] = Volume of distribution in Sprague-Dawley rat at 5 mg/kg, po and 1 mg/kg, iv; assay type: ADME, organism-based; conditions: in vivo; procedure, shortened: as §2
[7] = Half life in Sprague-Dawley rat at 5 mg/kg, po and 1 mg/kg, iv; assay type: ADME, organism-based; conditions: in vivo; procedure, shortened: as §2
Rattus norvegicus = assay: (§3) Bioavailability in Sprague-Dawley rat at 1 mg/kg, iv; assay type: ADME, organism-based; conditions: in vivo
[8] = as §3; assay type: ADME, organism-based; conditions: Sprague-Dawley, in vivo

Sequence of Cytochrome P450 2C9 (P11712 whole entry): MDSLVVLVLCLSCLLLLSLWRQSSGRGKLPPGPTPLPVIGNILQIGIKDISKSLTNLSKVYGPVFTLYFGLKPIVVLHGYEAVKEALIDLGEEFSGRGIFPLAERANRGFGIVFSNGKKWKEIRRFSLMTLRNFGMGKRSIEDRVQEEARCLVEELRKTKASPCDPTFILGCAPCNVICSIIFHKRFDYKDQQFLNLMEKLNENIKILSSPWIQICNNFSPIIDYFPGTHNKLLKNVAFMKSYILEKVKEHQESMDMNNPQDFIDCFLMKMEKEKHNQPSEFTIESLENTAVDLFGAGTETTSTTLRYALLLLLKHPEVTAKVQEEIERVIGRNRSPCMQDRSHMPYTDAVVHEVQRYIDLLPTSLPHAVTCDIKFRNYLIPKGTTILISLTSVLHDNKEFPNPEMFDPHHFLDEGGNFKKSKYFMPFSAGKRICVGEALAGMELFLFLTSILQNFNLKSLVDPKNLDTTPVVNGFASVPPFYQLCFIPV
Sequence of Cytochrome P450 3A4 (P08684 whole entry): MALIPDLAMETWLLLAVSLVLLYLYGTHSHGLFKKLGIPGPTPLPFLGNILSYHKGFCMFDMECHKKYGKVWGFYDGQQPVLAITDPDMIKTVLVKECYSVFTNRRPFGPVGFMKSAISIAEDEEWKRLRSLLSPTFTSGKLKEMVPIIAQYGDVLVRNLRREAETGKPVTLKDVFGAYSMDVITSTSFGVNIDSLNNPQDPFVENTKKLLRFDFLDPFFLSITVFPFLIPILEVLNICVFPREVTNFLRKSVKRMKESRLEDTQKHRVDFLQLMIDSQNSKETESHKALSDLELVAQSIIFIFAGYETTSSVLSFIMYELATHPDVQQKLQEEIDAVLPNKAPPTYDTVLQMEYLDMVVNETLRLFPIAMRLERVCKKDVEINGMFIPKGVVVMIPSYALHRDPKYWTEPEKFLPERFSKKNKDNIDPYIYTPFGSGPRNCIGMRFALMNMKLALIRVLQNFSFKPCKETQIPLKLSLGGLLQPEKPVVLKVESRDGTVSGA

SMILES	Ki [1]	Ki [2]	Ki (Thromboxane A2 receptor)	IC50 [3]	IC50 (Cytochrome P450 2C9)	IC50 (Cytochrome P450 3A4)	bioavailability [4]	clearance [5]	Vd [6]	half-life [7]	F (Rattus norvegicus)	bioavailability [8]
CN([C@@H]1CCc2c(CC(=O)O)c3cnccc3n2C1)S(=O)(=O)c1ccc(F)cc1	6720 nM	> 3400 nM	> 6800 nM									
CN([C@@H]1CCc2c(CC(=O)O)c3cccnc3n2C1)S(=O)(=O)c1ccc(F)cc1	3.3 nM	> 47000 nM	> 22000 nM	3.4 nM	> 50000 nM	> 50000 nM	50%	0.4 mL/min/kg	0.23 L/kg	7.5 h		
CN([C@@H]1CCc2c(CC(=O)O)c3ccc(Cl)nc3n2C1)S(=O)(=O)c1ccc(F)cc1	1.8 nM	> 18000 nM	> 27000 nM	3.2 nM								
C[C@H](C(=O)N(C)[C@@H]1CCc2c(CC(=O)O)c3cccnc3n2C1)c1ccc(F)cc1	21.1 nM	> 12000 nM	> 22000 nM	73.8 nM								
CN(C(=O)C(C)(C)c1ccc(F)cc1)[C@@H]1CCc2c(CC(=O)O)c3cccnc3n2C1	4.7 nM	> 10000 nM	> 21000 nM	3.5 nM				21 mL/min/kg	1.54 L/kg	1.9 h	156%	
CN(C(=O)C1(c2ccc(F)cc2)CC1)[C@@H]1CCc2c(CC(=O)O)c3cccnc3n2C1	3.6 nM	> 3700 nM	> 6800 nM	7.5 nM			63%	12 mL/min/kg	2.2 L/kg	3.1 h		
CN(C(=O)C1(c2ccc(F)cc2)CC1(C)C)[C@@H]1CCc2c(CC(=O)O)c3cccnc3n2C1 (stereo partly specified)	5.1 nM	> 4000 nM	> 7200 nM	4.4 nM								
CN(C(=O)C1(c2ccc(F)cc2)CCCC1)[C@@H]1CCc2c(CC(=O)O)c3cccnc3n2C1	3.9 nM	> 4000 nM	> 7200 nM	4.5 nM			38%	18 mL/min/kg	1.72 L/kg	11.6 h		
CN([C@@H]1CCc2c(CC(=O)O)c3ccccc3n2C1)S(=O)(=O)c1ccc(F)cc1 [MK-7246]								3.9 mL/min/kg	1.15 L/kg	4.1 h		138%

Continued by falling Ki [1], values first:

Ki [1]	Ki [2]	Ki (Thromboxane A2 receptor)	IC50 [3]	IC50 (Cytochrome P450 2C9)	IC50 (Cytochrome P450 3A4)	bioavailability [4]	clearance [5]	Vd [6]	half-life [7]	F (Rattus norvegicus)	bioavailability [8]	SMILES
7190 nM	> 1300 nM	> 7000 nM										CN([C@@H]1CCc2c(CC(=O)O)c3ncccc3n2C1)S(=O)(=O)c1ccc(F)cc1
139 nM	> 12000 nM	> 22000 nM	351 nM									CN([C@@H]1CCc2c(CC(=O)O)c3ccncc3n2C1)S(=O)(=O)c1ccc(F)cc1
11.5 nM	> 4000 nM	> 7200 nM	7 nM									CN(C(=O)C1(c2ccc(F)cc2)CCOCC1)[C@@H]1CCc2c(CC(=O)O)c3cccnc3n2C1
3.4 nM	> 38000 nM	> 71000 nM	5.7 nM	> 50000 nM	> 50000 nM	84%	3.6 mL/min/kg	0.67 L/kg	4 h			C[C@@H](C(=O)N(C)[C@@H]1CCc2c(CC(=O)O)c3cccnc3n2C1)c1ccc(F)cc1
3.4 nM	> 4000 nM	> 7200 nM	4.7 nM			20%	28 mL/min/kg	4.58 L/kg	2.1 h			CN(C(=O)C1(c2ccc(F)cc2)CCC1)[C@@H]1CCc2c(CC(=O)O)c3cccnc3n2C1
1.9 nM	> 3800 nM	> 1000 nM	3.6 nM									CN([C@@H]1CCc2c(CC(=O)O)c3ccc(-c4ccc(F)cc4)nc3n2C1)S(=O)(=O)c1ccc(F)cc1
